Results taken from ChEMBL document CHEMBL1255391, “Rates and mechanisms of resistance development in Mycobacterium tuberculosis to a novel diarylquinoline ATP synthase inhibitor” (2010).
Converted amounts (≈) assume the structure as drawn.

How the values were obtained:
Format in all cases: functional
[1] = test system: Mycobacterium tuberculosis; assay: Antimicrobial activity against drug-susceptible Mycobacterium tuberculosis H37Rv
[2] = test system: Mycobacterium tuberculosis; assay: Antimicrobial activity against drug-susceptible Mycobacterium tuberculosis isolate 4 expressing wild type atpE and F0 operon selected after 10 times MIC drug exposure
Summary of the method: (§1)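 Each resistant mutant clone (one colony picked per independent fluctuation culture selected on drug agar) is suspended in PBS, sonicated and applied by 96-pin replicator. Nonselective and rifampin control plates are included. Plates are read after 4 weeks; MIC is the lowest concentration with no visible growth.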

[3] = test system: Mycobacterium tuberculosis; assay: Antimicrobial activity against drug-susceptible Mycobacterium tuberculosis isolate 6 expressing wild type atpE selected after 10 times MIC drug exposure; summary of the method: as §1
[4] = test system: Mycobacterium tuberculosis; assay: Antimicrobial activity against drug-susceptible Mycobacterium tuberculosis H37Rv expressing wild type atpE selected after 10 times MIC drug exposure; summary of the method: as §1
[5] = test system: Mycobacterium tuberculosis; assay: Antimicrobial activity against drug-susceptible Mycobacterium tuberculosis isolate 4 expressing wild type atpE selected after 10 times MIC drug exposure; summary of the method: as §1
[6] = test system: Mycobacterium tuberculosis; assay: Antimicrobial activity against drug-susceptible Mycobacterium tuberculosis isolate 6 expressing wild type atpE selected after 30 times MIC drug exposure; summary of the method: as §1
[7] = test system: Mycobacterium tuberculosis; assay: Antimicrobial activity against drug-susceptible Mycobacterium tuberculosis Mycobacterium tuberculosis H37Rv expressing wild type atpE and F0 operon selected after 10 times MIC drug exposure; summary of the method: as §1
[8] = test system: Mycobacterium tuberculosis; assay: Antimicrobial activity against drug-susceptible Mycobacterium tuberculosis H37Rv expressing wild type atpE selected after 30 times MIC drug exposure; summary of the method: as §1

Compound `COc1nc2ccc(Br)cc2cc1[C@@H](c1ccccc1)[C@@](O)(CCN(C)C)c1cccc2ccccc12` [BEDAQUILINE] has an MIC [1] of 0.03 µg/mL (≈ 0.054 µM), an MIC [2] of 0.3 µg/mL (≈ 0.54 µM) and an MIC [3] of 0.24 µg/mL (≈ 0.432 µM). It also gave an MIC [4] of 0.48 µg/mL (≈ 0.864 µM), an MIC [5] of 0.12 µg/mL (≈ 0.216 µM) and an MIC [6] of 0.12 µg/mL (≈ 0.216 µM). It also gave an MIC [7] of 0.48 µg/mL (≈ 0.864 µM) and an MIC [8] of 0.24 µg/mL (≈ 0.432 µM).
